Consider 25 compounds from ChEMBL document CHEMBL1155020, “Trithiocarbonates as a novel class of HDAC inhibitors: SAR studies, isoenzyme selectivity, and pharmacological profiles” (J Med Chem, 2008).

In general, IC50 refers to the midpoint of a concentration-inhibition curve. What is called EC50 is the concentration at which the effect is half-maximal. As a reminder, the inhibition is the drop in the measured response relative to a control, in per cent. A word on the Ki: it is the equilibrium dissociation constant of an inhibitor or competing ligand from its target.

Experiment [1] concerns the target T1, Histone deacetylase (Homo sapiens) (UniProt Q13547+O15379+Q9UBN7+Q92769+Q9UQL6+Q8WUI4+Q9BY41+Q96DB2+P56524+Q9UKV0+Q969S8). The experiment is described as follows: Inhibition of HDAC in human RKO cells assessed as induction of histone H3 lysine 1 to 20 hyperacetylation at 1 to 10 uM after 24 hrs by Western blotting. It is filed as cell-based. The gist of the method:
(§1)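 RKO cells were treated for 24 h with compound at 1, 3 and 10 µM. Lysates were run on SDS-PAGE and Western blots probed for histone H3 S10 phosphorylation and histone H3 K1-20 acetylation, with β-actin reprobe as control.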
Background: In western blotting, separated proteins are transferred to a membrane and probed.

The target in experiment [2] is Histone deacetylase. The experiment in a line: Inhibition of HDAC in human HeLa cells. It is filed as cell-based.
For experiment [3], the target named is T2, Protein deacetylase HDAC6 (Homo sapiens, UniProt Q9UBN7).
T2 sequence (Q9UBN7 whole entry): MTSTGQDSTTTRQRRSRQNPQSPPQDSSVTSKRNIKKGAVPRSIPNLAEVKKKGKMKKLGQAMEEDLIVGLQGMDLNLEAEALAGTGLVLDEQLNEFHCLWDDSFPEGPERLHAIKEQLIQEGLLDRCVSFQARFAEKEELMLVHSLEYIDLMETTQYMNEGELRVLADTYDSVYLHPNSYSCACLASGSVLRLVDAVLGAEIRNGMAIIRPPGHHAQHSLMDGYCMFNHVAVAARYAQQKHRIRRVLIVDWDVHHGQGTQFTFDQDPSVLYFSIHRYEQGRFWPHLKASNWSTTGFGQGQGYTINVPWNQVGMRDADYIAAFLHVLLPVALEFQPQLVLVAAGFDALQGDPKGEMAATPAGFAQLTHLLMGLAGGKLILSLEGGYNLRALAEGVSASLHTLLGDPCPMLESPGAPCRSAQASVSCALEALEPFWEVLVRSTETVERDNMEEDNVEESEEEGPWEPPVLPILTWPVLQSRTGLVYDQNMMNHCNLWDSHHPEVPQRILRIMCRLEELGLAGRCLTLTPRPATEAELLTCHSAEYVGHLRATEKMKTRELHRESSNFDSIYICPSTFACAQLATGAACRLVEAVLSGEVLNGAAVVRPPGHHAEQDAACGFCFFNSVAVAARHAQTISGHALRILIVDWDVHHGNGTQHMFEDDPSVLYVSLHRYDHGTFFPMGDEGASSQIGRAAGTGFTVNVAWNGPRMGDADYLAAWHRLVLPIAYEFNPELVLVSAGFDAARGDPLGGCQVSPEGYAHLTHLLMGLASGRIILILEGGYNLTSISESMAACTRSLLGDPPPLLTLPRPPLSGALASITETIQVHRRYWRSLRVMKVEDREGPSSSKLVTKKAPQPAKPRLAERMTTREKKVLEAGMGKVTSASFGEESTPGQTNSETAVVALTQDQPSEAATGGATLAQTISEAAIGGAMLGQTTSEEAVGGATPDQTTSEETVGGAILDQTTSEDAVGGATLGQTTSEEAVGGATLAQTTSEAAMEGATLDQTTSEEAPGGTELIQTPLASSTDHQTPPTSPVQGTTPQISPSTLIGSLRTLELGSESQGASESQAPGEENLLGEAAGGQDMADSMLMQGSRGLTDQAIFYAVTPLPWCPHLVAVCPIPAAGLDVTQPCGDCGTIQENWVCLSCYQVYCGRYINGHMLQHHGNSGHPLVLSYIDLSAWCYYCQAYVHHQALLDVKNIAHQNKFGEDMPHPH
The experiment is described as follows: Inhibition of recombinant HDAC6 expressed in HEK293 cells. It is filed as cell-based.

The test system of experiment [4] is HeLa. The experiment is described as follows: Cytotoxicity against human HeLa cells after 72 hrs by alamar blue assay. The format is functional, cell-based. The essentials: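 HeLa cells were seeded at densities allowing growth through 72 h of compound exposure at 37 °C, 5% CO2. Viability was read by Alamar Blue (resazurin) reduction. Replicate assays were averaged, and IC50 was taken from concentration-effect curves.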
(Alamar Blue is a resazurin reagent that responds to reducing activity.)

The target of experiment [5] is T1, Histone deacetylase (Homo sapiens). The experiment in a line: Inhibition of HDAC in human RKO cells assessed as induction of histone H3 serine 10 phosphorylation at 1 to 10 uM after 24 hrs by Western blotting. It is filed as cell-based. The essentials: as §1
Experiment [6] addresses Histone deacetylase 1 (Homo sapiens, UniProt Q13547). The experiment in a line: Inhibition of recombinant HDAC1 expressed in HEK293 cells. It is filed as cell-based.
Experiment [7] addresses Histone deacetylase. The experiment in a line: Inhibition of nuclear HDAC isolated from human HeLa cells. It is filed as cell-based.
Experiment [8] deals with Histone deacetylase. The experiment is described as follows: Inhibition of HDAC in human HeLa cells assessed as induction of histone H3 hyperacetylation after 24 hrs. It is filed as cell-based.
For experiment [9], the system named is RKO. The experiment is described as follows: Induction of apoptosis in human RKO cells at 10 uM after 24 hrs by flow cytometry. A general note: Flow cytometry measures light scatter and fluorescence of single cells or particles in a stream.
For experiment [10], the system named is HeLa. The experiment in a line: Cytotoxicity against human HeLa cells at 50 uM after 72 hrs by alamar blue assay. The format is functional.
Experiment [11] concerns the target T1, Histone deacetylase (Homo sapiens). The experiment in a line: Inhibition of nuclear HDAC isolated from human HeLa cells at 32 uM. The format is cell-free.
Experiment [12] addresses T3, Protein deacetylase HDAC6 (Homo sapiens) (UniProt Q9UBN7).
T3 sequence (whole entry): T2 sequence (Q9UBN7 whole entry)
The experiment is described as follows: Inhibition of recombinant HDAC6 expressed in HEK293 cells at 32 uM. It is filed as cell-based.

The target of experiment [13] is T2, Protein deacetylase HDAC6. The experiment in a line: Inhibition of recombinant HDAC6 expressed in HEK293 cells using variable substrate concentration by Lineweaver-Burke plot. The format is cell-based. The essentials:
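Inhibitor was used at 1/4, 1/2, 1, 2 and 4 times the IC50-derived concentration. Ki was obtained from Lineweaver-Burk plots, with y-axis intersection indicating substrate competition.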

Active and inactive are the calls of the source. No cut-off for these calls is given here.

Chain of Histone deacetylase 1 (Q13547 whole entry): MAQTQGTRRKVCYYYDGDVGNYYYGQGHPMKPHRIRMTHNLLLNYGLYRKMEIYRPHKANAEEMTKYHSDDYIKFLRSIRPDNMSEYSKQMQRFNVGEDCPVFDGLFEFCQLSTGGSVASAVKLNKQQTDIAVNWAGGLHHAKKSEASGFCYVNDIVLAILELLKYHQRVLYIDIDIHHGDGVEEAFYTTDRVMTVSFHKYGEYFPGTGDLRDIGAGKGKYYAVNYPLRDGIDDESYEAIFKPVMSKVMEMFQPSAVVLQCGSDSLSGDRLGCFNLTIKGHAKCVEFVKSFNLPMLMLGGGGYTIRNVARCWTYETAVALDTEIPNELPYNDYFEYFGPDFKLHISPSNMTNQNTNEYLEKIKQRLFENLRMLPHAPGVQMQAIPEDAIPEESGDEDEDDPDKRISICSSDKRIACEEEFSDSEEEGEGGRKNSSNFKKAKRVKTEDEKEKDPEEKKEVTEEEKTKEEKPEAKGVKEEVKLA

As for `CCSC(=S)SCC(=O)c1ccc(CC(=O)NCc2ccccc2)s1`, the result in [1] and in experiment [5] was Active. Also, the half-maximal inhibitory concentration (IC50) came to 9.84 µM in experiment [2]; 250 nM in [3]; 0.71 µM in experiment [4]; 762 nM in [6]; 0.038 µM in [7]. Also, in experiment [8], the EC50 is 2.4 µM.

`CCSC(=S)SCC(=O)c1ccc(-c2ccc(CNc3cnc4ccccc4c3)cn2)s1`: in experiment [9], the result was Active. Also, the IC50 turned out to be 0.683 µM in experiment [2]; 438 nM in experiment [3]; 2.7 µM in [4]; 555 nM in [6]; 0.008 µM in experiment [7]. Besides, the EC50 in [8] came out at 4.8 µM.

With `CCOC(=S)SCC(=O)c1ccc(NC(C)=O)cc1`, the result in experiment [9], in [1] and in experiment [5] was Active. The IC50 came out at 26.2 µM in experiment [2]; 90 nM in experiment [3]; 3.61 µM in experiment [4]; 536 nM in [6]; 0.386 µM in [7]. In experiment [8], the concentration for a half-maximal effect (EC50) was 2.9 µM.

As to `CCSC(=S)SCC(=O)c1cccc(S(=O)(=O)N(C)c2ccc(OC)cc2)c1`, in experiment [10], the inhibition at 50 µM was found to be 43%. Moreover, the IC50 in [3] amounted to 2040 nM; in [6], 5330 nM; in [7] it was 0.11 µM.

As to `CCSC(=S)SCC(=O)c1ccc(CC(=O)Nc2ccc(OC)cc2)s1`, the IC50 in experiment [2] amounted to 7.53 µM; in [3], 116 nM; in [4], 6.61 µM; in experiment [6], 251 nM; in [7], 0.01 µM. Besides, in experiment [8], the EC50 stood at 0.76 µM.

Turning to `CCSC(=S)SCC(=O)c1ccc(C(=O)Nc2ccccc2)cc1`, the IC50 in experiment [2] is 1.11 µM; in [3], 521 nM; in experiment [4], 25.8 µM; in experiment [6], 27900 nM; in [7], 0.074 µM.

Take `CCSC(=S)SCC(=O)c1ccc(CCNC(C)=O)cc1`: the IC50 in experiment [2] came out at 1.48 µM; in experiment [3], 102 nM; in [4], 12.8 µM; in experiment [6] it was 607 nM; in experiment [7], 0.587 µM.

Take `CCSC(=S)SCC(=O)c1cccc(NC(C)=O)c1`: the IC50 in [2] is 3.28 µM; in [3], 329 nM; in [4], 9.38 µM; in [6], 2930 nM; in experiment [7], 0.506 µM.

On to `CCCC(=S)SCC(=O)c1ccc(OC)cc1`, for which the IC50 in [2] was 3.41 µM; in experiment [3], 110 nM; in experiment [4], 5.71 µM; in experiment [6], 422 nM; in experiment [7], 0.123 µM.

For the compound `CCSC(=S)SCC(=O)c1ccc(CNC(C)=O)cc1`, the IC50 in experiment [2] came to 2.07 µM; in experiment [3] it was 346 nM; in [4], 17.9 µM; in experiment [6], 7120 nM; in [7] it was 0.719 µM.

As for `CCOC(=O)SCC(=O)c1ccc(OC)cc1`, the IC50 in [2] was determined as 9.79 µM; in experiment [3], 5360 nM; in [4] it was 18.5 µM; in experiment [6], 21200 nM; in experiment [7], 2.81 µM.

Consider `CCSC(=S)SCC(=O)c1cccc(NC(=O)c2cnc3ccccc3c2)c1`, for which the IC50 in [2] is 0.483 µM; in experiment [3], 89 nM; in experiment [4] it was 9.61 µM; in experiment [6], 592 nM; in [7], 0.036 µM.

`CCSC(=S)SCC(=O)c1cccc(S(=O)(=O)Nc2ccc(OC)cc2)c1`: the IC50 is 2.77 µM in [2]; 519 nM in experiment [3]; 5.17 µM in [4]; 530 nM in experiment [6]; 0.015 µM in experiment [7].

On to `CCSC(=S)SCC(=O)c1ccc(NS(C)(=O)=O)cc1`, for which the IC50 in [2] worked out at 8.95 µM; in [3], 1090 nM; in [4], 45.8 µM; in [6] it was 6110 nM; in [7], 1.26 µM.

On to `CCSC(=S)SCC(=O)c1ccc(NS(=O)(=O)c2ccccc2)cc1`, for which the IC50 in [2] is 0.8 µM; in experiment [3] it was 382 nM; in experiment [4], 9.04 µM; in experiment [6] it was 1870 nM; in experiment [7] it was 0.042 µM.

As to `CCSC(=S)NCC(=O)c1ccc(OC)cc1`, the inhibition at 50 µM in [10] came to 26%. In addition, the inhibition was -3% in [11] and -8% in [12].

As to `CCCC(=S)SCC(=O)c1ccc(NC(C)=O)cc1`, the IC50 was 1.37 µM in [2]; 23 nM in [3]; 6.41 µM in experiment [4]; 164 nM in experiment [6]; 0.087 µM in [7].

As for `CCSC(=S)SCC(=O)c1ccc(NC(=O)c2cnc3ccccc3c2)cc1`, the IC50 in experiment [2] was found to be 0.748 µM; in [3], 119 nM; in [4], 50 µM; in experiment [6], 980 nM; in [7], 0.066 µM.

Regarding `CCSC(=S)SCC(=O)c1ccn(S(=O)(=O)c2ccccc2)c1`, the Ki in experiment [13] was 140 nM.

For the compound `CCSC(=S)SCC(=O)c1ccc(S(=O)(=O)Nc2ccc(OC)cc2)cc1`, the IC50 in experiment [2] is 0.377 µM; in [3] it was 245 nM; in experiment [4], 4.32 µM; in [6] it was 227 nM; in experiment [7], 0.016 µM.

On to `CCSC(=S)SCC(=O)c1cccc(C(=O)Nc2ccccc2)c1`, for which the IC50 in [2] worked out at 1.23 µM; in [3] it was 517 nM; in [4] it was 2.4 µM; in experiment [6], 1670 nM; in experiment [7] it was 0.124 µM.

Take `CCNC(=O)SCC(=O)c1ccc(OC)cc1`: the IC50 in experiment [2] is 3.18 µM; in [3], 132 nM; in experiment [4] it was 13.3 µM; in [6], 368 nM; in experiment [7], 0.115 µM.

For `CCSC(=S)SCC(=O)c1ccc(-c2ccc(N)cn2)s1`, the IC50 in [2] came to 1.18 µM; in experiment [3], 43 nM; in experiment [4], 0.452 µM; in experiment [6], 831 nM; in experiment [7], 0.083 µM.

Take `CCSC(=S)SCC(=O)c1ccc(NS(=O)(=O)c2ccc(Cl)cc2)cc1`: the IC50 stood at 1.74 µM in [2]; 979 nM in experiment [3]; 10.4 µM in [4]; 2490 nM in [6]; 0.025 µM in experiment [7].

Take `CCSC(=S)SCC(=O)c1cccc(NS(=O)(=O)c2ccc(Cl)cc2)c1`: the IC50 in experiment [2] came out at 9.08 µM; in experiment [3], 1250 nM; in experiment [4], 46.6 µM; in experiment [6] it was 3460 nM; in experiment [7] it was 0.048 µM.
